Compound activity: PubChem, several laboratories
Compounds with a hit are over-represented: about 4.2% of the library has one in this group of screens.
CTSL1 counter: counter-screen for PFM18AAP inhibitors: inhibitors of F. hepatica cathepsin L1; recombinant F. hepatica cathepsin L1, Z-Leu-Arg-MCA fluorescence; inhibition, % at 5.96 µM; 0.49% of 300,000 active; AID 1906;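 active means inhibition above the mean of all tested compounds plus 3 SD, set per screening campaign, cut at about 17% in these data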
M18AAP inhibitor: blocks P. falciparum M18 aspartyl aminopeptidase; recombinant PfM18AAP, H-Glu-NHMec fluorogenic cleavage; 1.2% of 290,000 active; inhibition, % at 7.35 µM;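 active means inhibition above the campaign mean inhibition over all tested compounds plus 3 SD, cut at about 28% in these data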
GAA850 FXN act: frataxin GAA850 promoter activation; HEK293 lucGAA850 FXN promoter luciferase reporter, 24 h; percent of 10 µM SAHA response; activation, % at 6 µM; 0.56% of 360,000 active; AID 540364;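 active means activation above the average of all compounds screened plus 3 SD, cutoff fixed separately per campaign, cut at about 7.5% in these data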
AHR activator: human AHR activation; AHR-responsive luciferase reporter cells, luminescence; activation, % at 5 µM; 2.5% of 320,000 active; AID 2796; in the data active means activation above about 47%
HDAC3 inhib: human HDAC3 inhibition. AID 2718. O15379. inhibition, % at 8.3 µM. recombinant HDAC3, fluorogenic peptide/trypsin coupled, fluorescence. 0.15% of 320,000 active; in the data active means inhibition above about 26%, passing the limit was not always enough; inconclusive means no clear call, values can overlap the other calls
Target sequence (O15379 whole entry, looked up): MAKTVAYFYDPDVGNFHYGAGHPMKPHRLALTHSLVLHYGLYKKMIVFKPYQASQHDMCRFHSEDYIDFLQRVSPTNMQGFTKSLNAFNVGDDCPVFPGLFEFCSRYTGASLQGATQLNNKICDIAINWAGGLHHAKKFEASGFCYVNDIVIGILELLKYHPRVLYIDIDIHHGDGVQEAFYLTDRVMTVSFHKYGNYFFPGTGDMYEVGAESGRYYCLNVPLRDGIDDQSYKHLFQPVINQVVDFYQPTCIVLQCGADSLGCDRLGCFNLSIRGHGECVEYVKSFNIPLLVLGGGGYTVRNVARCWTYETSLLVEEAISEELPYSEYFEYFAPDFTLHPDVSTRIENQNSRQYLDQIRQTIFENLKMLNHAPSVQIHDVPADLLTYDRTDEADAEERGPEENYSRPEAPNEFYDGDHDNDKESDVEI
SENP1 inh: inhibitors of human SENP1 SUMO protease catalytic domain. Q9P0U3. recombinant SENP1 catalytic domain, CyPet-SUMO1-YPet FRET cleavage. inhibition, % at 10 µM. 0.21% of 360,000 active. AID 624204;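 active means inhibition at least 30% at 10 µM, raw YFP signal under a set limit, fluorescence ratio 0.5 to 1.5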
Target sequence (Q9P0U3 419-644 limits assumed): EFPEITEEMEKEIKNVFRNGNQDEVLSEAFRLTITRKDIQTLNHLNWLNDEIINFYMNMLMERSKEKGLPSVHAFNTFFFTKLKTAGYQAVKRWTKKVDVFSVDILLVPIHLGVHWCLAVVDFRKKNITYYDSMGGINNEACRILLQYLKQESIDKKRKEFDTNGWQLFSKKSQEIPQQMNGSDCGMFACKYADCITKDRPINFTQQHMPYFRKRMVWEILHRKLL
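Test system: human SENP1 catalytic domain; medium: Tris pH 8 buffer plus EDTA, NaCl, BME, BSA, NP40, catalase; incubation: 50 min reaction at room temperature; technique: FRET, CFP and YFP emission; controls: no-enzyme low control and enzyme-plus-DMSO high control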
GAA30 counter: counter-screen for GAA850 frataxin promoter activators: GAA30 promoter activation; shares compounds with GAA850 FXN act; HEK293 lucGAA30 FXN promoter luciferase, 24 h; DMSO = 0%, 5 µM ipriflavone = 100%; activation, % at 6 µM; 66% of 1,900 active;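 active means mean activation above the mean of solvent-only control wells plus 3 SD, cut at about 22% in these data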;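 further: counterscreen of GAA850 promoter hits where activity marks nonselective or luminescence artifacts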
GAA850 confirm: GAA850 FXN promoter activation confirmation | 86% of 1,900 active | AID 588351 | HEK293 lucGAA850 FXN promoter luciferase reporter, 24 h; 100% = activation by SAHA | activation, % at 6 µM | shares compounds with GAA850 FXN act;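 active means mean activation above a set limit taken from the primary screen, cut at about 8% in these data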
SENP1 inh conf: SENP1 (human) inhibition, single concentration confirmation; shares compounds with SENP1 inh; recombinant SENP1, CyPet-SUMO1-YPet FRET cleavage; inhibition, % at 10 µM; 34% of 520 active; AID 651678; in the data active means inhibition mostly above about 35%, no sharp cut-off; inactive means mostly below about 32%
SENP1 kinetic: confirmation of human SENP1 SUMO protease inhibitors, kinetic | shares compounds with SENP1 inh | recombinant SENP1, CyPet-SUMO1-YPet FRET kinetic cleavage | inhibition, % at 10 µM | 26% of 520 active | AID 651690; in the data active means inhibition mostly above about 32%, no sharp cut-off; inactive means mostly below about 29%
Large screens that a line does not name were inactive (follow-up assays come after a bar, where shown).

CN(C)c1ccc(/C=N/NC(=O)C(=O)/C=C2\NC3(CCCC3)Cc3ccccc32)cc1	SENP1 inh 53 | SENP1 inh conf 37 | SENP1 kinetic inactive
Nc1c2c(nc3ccc(Br)cc13)N(Cc1ccccc1)CC2	AHR activator 50, SENP1 inh 59 | SENP1 inh conf inactive | SENP1 kinetic inactive
CCOc1ccccc1N=Nc1c(C)[nH]n(C(N)=S)c1=O	AHR activator 65, SENP1 inh 48 | SENP1 inh conf inactive | SENP1 kinetic inactive
CSc1c(C#N)c(N)nc2sc(C(=O)c3ccccc3)c(N)c12	SENP1 inh 65 | SENP1 inh conf 57 | SENP1 kinetic 40
COCCCNC(=S)N(CCO)Cc1cc2cc3c(cc2[nH]c1=O)OCCO3	none
O=C(Oc1ccc(=O)n(-c2ccccc2)n1)c1ccc(Cl)cc1	none
COc1cc(/C=C/C(=O)c2ccc([N+](=O)[O-])o2)ccc1O	GAA850 FXN act 12 (no result: M18AAP inhibitor) | GAA30 counter inactive | GAA850 confirm inactive
CCn1nnnc1NC(=O)c1ccc2ccccc2c1	none
O=C(/C=C/Nc1ccc(F)cc1F)c1ccco1	none
Nc1nc(SCC(=O)N2N=C3/C(=C/c4ccco4)CCCC3C2c2ccco2)n[nH]1 (centres undefined)	none
COc1cccc(C(=O)Nc2nnc(S(=O)(=O)N(C)Cc3ccc(F)cc3)s2)c1	none
O=C1/C(=C/c2ccc([N+](=O)[O-])cc2)C=C(c2ccccc2)N1c1ccccc1	SENP1 inh 40 | SENP1 inh conf inactive | SENP1 kinetic inactive
CCOc1cc([N+](=O)[O-])cc2c1C(=O)Nc1ccccc1O2	SENP1 inh 54 | SENP1 inh conf inactive | SENP1 kinetic inactive
CC(C)Nc1ccc(C(CC(N)=O)NC(=O)Cc2cccc3ccccc23)cc1[N+](=O)[O-] (centres undefined)	HDAC3 inhib inconclusive, SENP1 inh 41 (no result: M18AAP inhibitor) | SENP1 inh conf inactive | SENP1 kinetic inactive
CC(C)(C)c1cc(-c2n[nH]c(=S)n2-c2ccc(Cl)cc2)n[nH]1	none
CCOC(=O)C1=C(C)N=c2sc(=Cc3cc(Cl)c(OCC(=O)O)c(Cl)c3)c(=O)n2C1c1cccc(OC)c1 (centres undefined)	SENP1 inh 52 (no result: CTSL1 counter, M18AAP inhibitor, AHR activator, HDAC3 inhib) | SENP1 inh conf 51 | SENP1 kinetic 35
CCCOC(=O)Nc1nc2ccccc2o1	SENP1 inh 30 (no result: HDAC3 inhib) | SENP1 inh conf inactive | SENP1 kinetic inactive
O=[N+]([O-])c1nn(-c2ccc3c(c2)OCCO3)n(O)c1=NCc1ccc(F)cc1Cl	GAA850 FXN act 9.8, SENP1 inh 62 | GAA30 counter 91 | GAA850 confirm 30 | SENP1 inh conf inactive | SENP1 kinetic inactive
Cc1nc2ccc(NS(=O)(=O)c3c(F)cccc3F)cc2s1	SENP1 inh 52 (no result: CTSL1 counter, M18AAP inhibitor) | SENP1 inh conf inactive | SENP1 kinetic 25
COc1cc(NC(=O)COc2ccc(Cl)cc2)ccc1NC(=O)C(C)C	HDAC3 inhib inconclusive
N#Cc1ccc(S(=O)(=O)N2CCCCC2c2cc(C(=O)NCc3ccccc3)no2)cc1 (centres undefined)	none (no result: CTSL1 counter, M18AAP inhibitor, AHR activator, HDAC3 inhib)
CN(C)c1ccc(-c2csc(C(C)(O)c3cccc(F)c3)n2)cc1 (centres undefined)	none (no result: CTSL1 counter, M18AAP inhibitor, AHR activator, HDAC3 inhib)
COc1ccccc1NC(=O)c1cc2n(n1)C(C(F)(F)F)CC(c1ccc3c(c1)OCO3)N2 (centres undefined)	SENP1 inh 38 | SENP1 inh conf inactive | SENP1 kinetic inactive
Cc1ccc(-c2csc3nc(-c4ccncc4)[nH]c(=O)c23)cc1	SENP1 inh 43 (no result: HDAC3 inhib) | SENP1 inh conf 40 | SENP1 kinetic inactive
CC(=O)c1ccc(Sc2ccccc2N)c([N+](=O)[O-])c1	SENP1 inh 37 | SENP1 inh conf inactive | SENP1 kinetic inactive
NC(=O)CCCn1c(C(=O)c2cc(Cl)c(N)c(Cl)c2)c2ccc([N+](=O)[O-])cc2[n+]1[O-]	AHR activator 77, SENP1 inh 30 (no result: M18AAP inhibitor) | SENP1 inh conf inactive | SENP1 kinetic inactive
O=C(C1CCCO1)N1CCN(C(=S)Nc2ccccc2F)CC1 (centres undefined)	none
COc1ccc(C(=O)/C=C/Nc2c(C)n(C)n(-c3ccccc3)c2=O)cc1OC	SENP1 inh 31 | SENP1 inh conf inactive | SENP1 kinetic inactive
COc1ccc(N2C(=O)C3C(C2=O)C(C(=O)c2ccc(Cl)cc2)N2CCCC32)cc1 (centres undefined)	GAA850 FXN act 8.4, SENP1 inh 71 | GAA30 counter inactive | GAA850 confirm inactive | SENP1 inh conf 77 | SENP1 kinetic 50
CCC1CCCCN1CCCNS(=O)(=O)c1ccc2c(c1)oc(=O)n2C (centres undefined)	SENP1 inh 31 | SENP1 inh conf inactive | SENP1 kinetic inactive
O=C1[C@H]2[C@@H](c3ccc(C(F)(F)F)cc3)N[C@]3(CCCN(Cc4ccco4)C3=O)[C@H]2C(=O)N1Cc1ccccc1	none (no result: CTSL1 counter, M18AAP inhibitor, AHR activator, HDAC3 inhib)
O=c1c(OCc2ccccc2)cccn1Cc1ccccc1	none (no result: CTSL1 counter, M18AAP inhibitor, AHR activator, HDAC3 inhib)
CCc1ccc(NC(=O)CSCc2nc(N)nc(Nc3ccccc3CC)n2)cc1	none
C/C(=N\Nc1ncc(Cl)cc1Cl)c1ccc2c(c1)OCO2	none
COCCNc1oc(/C=C/c2ccccc2OC)nc1S(=O)(=O)c1ccccc1	none
Cn1cnc(S(=O)(=O)NCc2ccc(Br)cc2)c1	none
O=C1CCC(C(=O)OC(C(=O)c2c[nH]c3ccccc23)c2ccccc2)=NN1 (centres undefined)	none
N#Cc1c(SCc2ccc(Cl)cc2)sc(C(=O)c2ccccc2)c1N	none
N/C(=N\OC(=O)c1ccc([N+](=O)[O-])cc1)c1cccnc1	none
Cc1cc(=O)n(C(C)c2ccccc2)n1C(C)c1ccccc1 (centres undefined)	none (no result: CTSL1 counter, M18AAP inhibitor, AHR activator, HDAC3 inhib)
CC(C)N1CCC1(C)C(=O)Nc1nccc2cccnc12 (centres undefined)	none (no result: CTSL1 counter, M18AAP inhibitor, AHR activator, HDAC3 inhib)
O=C(OCC(=O)N1CCN(c2ccc(F)cc2)CC1)c1cnc2ccccc2n1	none (no result: CTSL1 counter, M18AAP inhibitor)
CCc1ccccc1NC(=O)c1cnc2scc(C)n2c1=O	none
Cc1ccc([C@H]2C[C@@H](O)[C@H](n3cc(C4CC4)nn3)CN2CC2CCCCC2)cc1	none (no result: CTSL1 counter, M18AAP inhibitor, AHR activator, HDAC3 inhib)
